In ChEMBL document CHEMBL4346742, “The parmodulin NRD-21 is an allosteric inhibitor of PAR1 Gq signaling with improved anti-inflammatory activity and stability” (Bioorg Med Chem, 2019):
Converted amounts (≈) assume the structure as drawn. The source made the active and inactive calls. The rule behind the calls is not given here.

Key:
[1] = target: T1, Proteinase-activated receptor 1 (Homo sapiens) (UniProt P25116); test: Negative allosteric modulation of PAR1 in human EAhy926 cells assessed as reduction in TFLLRN-NH2-induced intracellular calcium mobilization at 10 uM incubated for 15 mins followed by TFLLRN-NH2 addition by Fluo-4-AM dye based fluorescence assay relative to control; type: functional, cell-based
T1 sequence (whole entry): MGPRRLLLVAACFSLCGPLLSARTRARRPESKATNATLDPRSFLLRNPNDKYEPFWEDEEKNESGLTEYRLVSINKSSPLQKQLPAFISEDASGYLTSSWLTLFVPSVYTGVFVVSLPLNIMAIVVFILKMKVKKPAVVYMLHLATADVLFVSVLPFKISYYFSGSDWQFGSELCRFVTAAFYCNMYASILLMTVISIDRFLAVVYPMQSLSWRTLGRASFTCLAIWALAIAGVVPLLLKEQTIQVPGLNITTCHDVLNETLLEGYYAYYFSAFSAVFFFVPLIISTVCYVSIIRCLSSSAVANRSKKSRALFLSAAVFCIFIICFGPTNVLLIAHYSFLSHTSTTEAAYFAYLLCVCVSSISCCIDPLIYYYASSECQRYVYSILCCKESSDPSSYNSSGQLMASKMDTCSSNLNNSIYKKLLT
Summary of the method: (§1)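 Adherent EA.hy926 endothelial cells in 96-well format, intracellular Ca2+ mobilization triggered by PAR1 agonist TFLLRN-NH2 at 5 µM; single-point % inhibition at 10 µM (n = 4 wells, SEM); 7-point concentration-response curves, 3 wells per concentration, pIC50 from 4-variable non-linear regression; average IC50 ± SEM over independent assays.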

[2] = target: T2, Proteinase-activated receptor 1 (Homo sapiens, UniProt P25116); test: Negative allosteric modulation of PAR1 in human EAhy926 cells assessed as reduction in TFLLRN-NH2-induced intracellular calcium mobilization incubated for 15 mins followed by TFLLRN-NH2 addition by Fluo-4-AM dye based fluorescence assay; type: functional, cell-based; summary of the method: as §1
T2 sequence (P25116 whole entry): T1 sequence (whole entry)

[3] = target: Proteinase-activated receptor 2 (Homo sapiens) (UniProt P55085); test: Negative allosteric modulation of PAR2 in human EAhy926 cells assessed as reduction in SLIGKV-NH2-induced intracellular calcium mobilization at 0.316 to 10 uM incubated for 15 mins followed by TFLLRN-NH2 addition by Fluo-4-AM dye based fluorescence assay relative to control; type: functional, cell-based
Sequence of Proteinase-activated receptor 2 (Homo sapiens) (P55085 whole entry): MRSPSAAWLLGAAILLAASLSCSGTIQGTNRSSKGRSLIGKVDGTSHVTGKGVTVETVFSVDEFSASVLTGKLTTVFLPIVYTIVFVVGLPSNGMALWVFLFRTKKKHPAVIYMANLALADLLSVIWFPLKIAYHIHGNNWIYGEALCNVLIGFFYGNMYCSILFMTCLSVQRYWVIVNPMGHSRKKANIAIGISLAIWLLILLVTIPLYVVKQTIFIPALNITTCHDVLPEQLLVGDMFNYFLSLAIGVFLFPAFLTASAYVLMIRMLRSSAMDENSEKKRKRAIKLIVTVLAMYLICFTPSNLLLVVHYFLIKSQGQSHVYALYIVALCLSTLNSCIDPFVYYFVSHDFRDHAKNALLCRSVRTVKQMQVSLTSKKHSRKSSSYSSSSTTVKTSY

[4] = target: T1, Proteinase-activated receptor 1 (Homo sapiens); test: Reversible inhibition of PAR1 in human EAhy926 cells assessed as reduction in TFLLRN-NH2-induced intracellular calcium mobilization at 10 uM incubated for 15 mins and washed in buffer followed by TFLLRN-NH2 addition by Fluo-4-AM dye based fluorescence assay relative to control; type: functional, cell-based
[5] = target: Translocator protein (Rattus norvegicus) (UniProt P16257); test: Inhibition of rat PBR at 10 uM
Sequence of Translocator protein (Rattus norvegicus) (P16257 whole entry, looked up): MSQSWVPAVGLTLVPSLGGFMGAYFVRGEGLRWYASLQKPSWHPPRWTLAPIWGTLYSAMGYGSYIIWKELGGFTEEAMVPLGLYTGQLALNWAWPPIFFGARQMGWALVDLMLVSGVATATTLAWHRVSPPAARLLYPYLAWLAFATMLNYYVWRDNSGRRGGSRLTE

[6] = Stability in human microsomes for 1 hr; type: ADME, Microsome; conditions: read-out: Stability
Summary of the method: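 Human liver microsomes, % remaining after 1 h.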

[7] = target: Beta-1 adrenergic receptor (Homo sapiens) (UniProt P08588); test: Inhibition of beta1 adrenoceptor (unknown origin) at 10 uM by radio ligand binding assay
Sequence of Beta-1 adrenergic receptor (Homo sapiens) (P08588 whole entry, looked up): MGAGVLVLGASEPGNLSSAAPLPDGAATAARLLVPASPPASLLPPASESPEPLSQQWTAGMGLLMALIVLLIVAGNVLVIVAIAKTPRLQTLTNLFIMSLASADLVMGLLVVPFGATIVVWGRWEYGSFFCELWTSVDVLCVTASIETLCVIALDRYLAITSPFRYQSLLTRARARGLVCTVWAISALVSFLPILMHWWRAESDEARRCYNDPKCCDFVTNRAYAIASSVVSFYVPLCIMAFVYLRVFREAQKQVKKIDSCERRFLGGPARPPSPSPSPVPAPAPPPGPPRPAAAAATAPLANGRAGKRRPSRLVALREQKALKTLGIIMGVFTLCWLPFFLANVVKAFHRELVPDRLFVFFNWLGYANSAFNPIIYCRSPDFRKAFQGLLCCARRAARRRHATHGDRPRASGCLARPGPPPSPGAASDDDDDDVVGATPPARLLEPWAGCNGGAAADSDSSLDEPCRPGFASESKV

[8] = target: Beta-3 adrenergic receptor (Homo sapiens) (UniProt P13945); test: Inhibition of beta3 adrenoceptor (unknown origin) at 10 uM by radio ligand binding assay
Sequence of Beta-3 adrenergic receptor (Homo sapiens) (P13945 whole entry, looked up): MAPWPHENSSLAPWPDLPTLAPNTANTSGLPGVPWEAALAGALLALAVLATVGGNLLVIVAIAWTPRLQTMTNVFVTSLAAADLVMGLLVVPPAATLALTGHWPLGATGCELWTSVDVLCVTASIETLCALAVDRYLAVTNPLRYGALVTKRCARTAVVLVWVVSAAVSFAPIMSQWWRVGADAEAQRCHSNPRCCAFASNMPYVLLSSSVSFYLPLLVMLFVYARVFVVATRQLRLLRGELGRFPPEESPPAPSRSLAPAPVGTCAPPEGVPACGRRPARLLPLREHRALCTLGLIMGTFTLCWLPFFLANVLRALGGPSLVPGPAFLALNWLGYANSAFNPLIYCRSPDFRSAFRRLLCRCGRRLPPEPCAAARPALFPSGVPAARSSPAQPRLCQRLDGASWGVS

HepG2 = test: Cytotoxicity against human HepG2 cells assessed as reduction in cell viability; type: cell-based
Summary of the method: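 Human HepG2 cells; cytotoxicity reported as CC50.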

[9] = Solubility in 2.5% DMSO; type: physicochemical
Summary of the method: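 Kinetic aqueous solubility assay with 2.5% DMSO.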

[10] = Stability in mouse plasma at 10 uM measured at 4 hrs by LC-MS analysis; type: ADME, cell-free
Summary of the method: (§2)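 Compound incubated in mouse or human plasma; % parent remaining at 4 h.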

[11] = Stability in human plasma at 10 uM measured at 4 hrs by LC-MS analysis; type: ADME, cell-free; summary of the method: as §2
HUVEC (human) = test: Antiinflammatory activity in human HUVEC cells assessed as inhibition of TNFalpha-induced TF expression at 10 uM preincubated for 1 hr followed by TNFalpha addition and measured after 3 hrs by qPCR analysis
Platelet = test: Antiplatelet activity in human washed platelets assessed as inhibition of SFLLRN-NH2-induced platelet aggregation at 10 uM incubated for 2 mins followed by SFLLRN-NH2 addition and monitored for 5 mins by lumi-aggregometery
[12] = target: T1, Proteinase-activated receptor 1 (Homo sapiens); test: Negative allosteric modulation of PAR1 in human EAhy926 cells assessed as reduction in TFLLRN-NH2-induced intracellular calcium mobilization incubated for 15 mins followed by TFLLRN-NH2 addition by Fluo-4-AM dye based fluorescence assay relative to control; type: functional, cell-based; summary of the method: as §1
[13] = target: T1, Proteinase-activated receptor 1 (Homo sapiens); test: Negative allosteric modulation of PAR1 in human EAhy926 cells assessed as reduction in TFLLRN-NH2-induced intracellular calcium mobilization at 31.6 uM incubated for 15 mins followed by TFLLRN-NH2 addition by Fluo-4-AM dye based fluorescence assay relative to control; type: functional, cell-based
[14] = Stability in mouse plasma at 20 uM measured at 4 hrs by LC-MS analysis; type: ADME, cell-free; summary of the method: as §2
[15] = Stability in human plasma at 20 uM measured at 4 hrs by LC-MS analysis; type: ADME, cell-free; summary of the method: as §2
[16] = target: Sodium-dependent noradrenaline transporter (Homo sapiens) (UniProt P23975); test: Inhibition of NET receptor (unknown origin) at 10 uM
Sequence of Sodium-dependent noradrenaline transporter (Homo sapiens) (P23975 whole entry): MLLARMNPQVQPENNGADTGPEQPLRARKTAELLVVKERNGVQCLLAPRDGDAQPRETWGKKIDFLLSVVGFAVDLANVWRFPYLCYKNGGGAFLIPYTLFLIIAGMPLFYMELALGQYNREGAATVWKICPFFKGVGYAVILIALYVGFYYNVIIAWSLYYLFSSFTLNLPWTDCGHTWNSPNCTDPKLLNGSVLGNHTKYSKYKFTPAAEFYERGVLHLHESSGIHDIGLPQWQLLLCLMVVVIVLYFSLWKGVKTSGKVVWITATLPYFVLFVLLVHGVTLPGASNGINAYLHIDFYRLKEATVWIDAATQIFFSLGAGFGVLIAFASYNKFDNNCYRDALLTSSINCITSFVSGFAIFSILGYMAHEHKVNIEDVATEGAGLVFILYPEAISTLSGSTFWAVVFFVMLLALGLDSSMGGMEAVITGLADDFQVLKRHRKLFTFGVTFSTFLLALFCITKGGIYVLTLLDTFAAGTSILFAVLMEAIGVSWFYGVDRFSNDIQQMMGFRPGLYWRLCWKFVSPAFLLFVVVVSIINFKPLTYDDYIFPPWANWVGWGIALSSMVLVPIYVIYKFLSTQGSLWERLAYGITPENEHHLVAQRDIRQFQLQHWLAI

[17] = target: T1, Proteinase-activated receptor 1 (Homo sapiens); test: Negative allosteric modulation of PAR1 in human EAhy926 cells assessed as reduction in TFLLRN-NH2-induced intracellular calcium mobilization at 0.0316 to 3.16 uM incubated for 15 mins followed by TFLLRN-NH2 addition by Fluo-4-AM dye based fluorescence assay relative to control
[18] = target: T1, Proteinase-activated receptor 1 (Homo sapiens); conditions: 0.316 uM

For `COCCC(=O)Nc1cccc(NC(=O)c2ccccc2Br)c1`, the inhibition [1] was 39%.
Compound `O=C(Nc1cccc(NC(=O)C2CCCO2)c1)c1ccccc1Br` (stereo not drawn) has an inhibition [1] of 42%.
For `O=C(CC(F)(F)F)Nc1cccc(NC(=O)c2ccccc2Br)c1`, the IC50 ([2]; read-out: IC50) was 380 nM, the inhibition [1] was 88% and the inhibition [3] was “inactive”. The inhibition [4] was “Active”.
Compound `O=C(Nc1cccc(NC(=O)C2CCCC2)c1)c1ccccc1Br` has an inhibition [1] of 65%.
In the case of `O=C(Nc1cccc(NC(=O)C2CCOC2)c1)c1ccccc1Br` (stereo not drawn), the inhibition [1] is reported as 44%.
Compound `CCCCC(=O)Nc1cccc(NC(=O)c2ccccc2Br)c1` has an inhibition [1] of 23%.
Work on `O=C(Nc1cccc(NC(=O)c2ccccc2Br)c1)c1ccccc1` yielded an inhibition [1] of 58%.
Work on `CC(C)[C@@H](O)C(=O)Nc1cccc(NC(=O)c2ccccc2Br)c1` yielded an inhibition [1] of 25%.
In the case of `CCCC(=O)Nc1cccc(NC(=O)c2ccccc2Br)c1`, the inhibition [5] is reported as 84%, the IC50 ([2]; read-out: IC50) is reported as 570 nM and the inhibition [3] is reported as “inactive”. For the same compound, the inhibition [4] was “Active”, the remaining at 1 h [6] was 99% and the inhibition [7] was 49%. For the same compound, the inhibition [8] was 32%, the CC50 (HepG2) was > 150000 nM and the solubility kinetic [9] was 24 µM (≈ 8.67 µg/mL). The Stability [10] was < 1%, the Stability [11] was 79% and the inhibition (HUVEC (human)) was “Active”. The inhibition at 10 µM (Platelet) was 100%.
In the case of `CCCN(CCC)c1cccc(NC(=O)c2ccccc2Br)c1`, the inhibition [1] is reported as 13%.
For `CCCNC(=O)c1cccc(NC(=O)c2ccccc2Br)c1`, the IC50 ([2]; read-out: IC50) was 220 nM, the inhibition [1] was 63% and the inhibition [12] was 50%.
For `COC(C)C(=O)Nc1cccc(NC(=O)c2ccccc2Br)c1` (stereo not drawn), the inhibition [1] was 58%.
`CCC(C)C(=O)Nc1cccc(NC(=O)c2ccccc2Br)c1` (stereo not drawn) showed an inhibition [1] of 27%.
For `COC(=O)CC(=O)Nc1cccc(NC(=O)c2ccccc2Br)c1`, the inhibition [1] was 11%.
Compound `COC(=O)Nc1cccc(NC(=O)c2ccccc2Br)c1` has an inhibition [1] of 42%.
`CC(C)[C@H](O)C(=O)Nc1cccc(NC(=O)c2ccccc2Br)c1` showed an inhibition [1] of 48%.
`O=C(O)CC(=O)Nc1cccc(NC(=O)c2ccccc2Br)c1` gave an inhibition [1] of 37%.
`COCC(=O)Nc1cccc(NC(=O)c2ccccc2Br)c1` gave an inhibition [1] of 38%.
Work on `COCCNc1cccc(NC(=O)c2ccccc2Br)c1` yielded an inhibition [1] of 43%.
Work on `O=C(Nc1cccc(NC(=O)c2ccccc2Br)c1)c1cocn1` yielded an IC50 ([2]; read-out: IC50) of 420 nM, an inhibition [1] of 82% and an inhibition [13] of 50%. For the same compound, the inhibition [3] was “inactive” and the inhibition [4] was “Active”.
`CC(C)(C)OC(=O)N1CCC[C@H]1C(=O)Nc1cccc(NC(=O)c2ccccc2Br)c1` showed an inhibition [1] of -8%.
Compound `CN(C)CC(=O)Nc1cccc(NC(=O)c2ccccc2Br)c1` has an inhibition [1] of 3%.
Compound `O=C(Nc1cccc(NC(=O)[C@@H]2CCCN2)c1)c1ccccc1Br` has an inhibition [1] of 4%.
For `C#CCCC(=O)Nc1cccc(NC(=O)c2ccccc2Br)c1`, the IC50 ([2]; read-out: pIC50 (converted)) was > 10000 nM.
For `O=C(Nc1cccc(NC(=O)[C@H]2CCCN2)c1)c1ccccc1Br`, the inhibition [1] was 63%.
For `CCCCNc1cccc(NC(=O)c2ccccc2Br)c1`, the inhibition [1] was 85%, the inhibition [3] was “inactive” and the inhibition [4] was “Active”.
`O=C(Nc1cccc(NC(=O)c2ccccc2Br)c1)c1cnco1` gave an inhibition [5] of 67%, an IC50 ([2]; read-out: IC50) of 370 nM and an inhibition [1] of 90%. The inhibition [3] was “inactive”, the inhibition [4] was “Active” and the Stability [14] was 32%. It also gave a Stability [15] of 97%, a remaining at 1 h [6] of 99% and an inhibition [16] of 31%. The CC50 (HepG2) was > 150000 nM, the solubility kinetic [9] was 17 µM (≈ 6.57 µg/mL) and the inhibition (HUVEC (human)) was “Active”. For the same compound, the inhibition at 10 µM (Platelet) was 100% and the inhibition [17] was “Active”.
For `NC(=O)CC(=O)Nc1cccc(NC(=O)c2ccccc2Br)c1`, the inhibition [1] was 36%.
`CC(C)CC(=O)Nc1cccc(NC(=O)c2ccccc2Br)c1` showed an inhibition [1] of 82%.
`CC(C)(C)OC(=O)N1CCC[C@@H]1C(=O)Nc1cccc(NC(=O)c2ccccc2Br)c1` showed an inhibition [1] of 65%.
With `CCOC(=O)N[C@@H]1CC[C@@H]2[C@@H](C1)C[C@H]1C(=O)O[C@H](C)[C@H]1[C@H]2/C=C/c1ccc(-c2cccc(F)c2)cn1` the inhibition [3] was “inactive”, the inhibition [4] was “inactive” and the inhibition [18] was > 75%.
`CCC(=O)Nc1cccc(NC(=O)c2ccccc2Br)c1` showed an inhibition [1] of 54%.
With `O=C(Nc1cccc(NC(=O)c2ccccc2Br)c1)c1ccco1` the IC50 ([2]; read-out: IC50) was 320 nM, the inhibition [1] was 92% and the inhibition [3] was “inactive”. For the same compound, the inhibition [4] was “Active”.
`CCCCOc1cccc(NC(=O)c2ccccc2Br)c1` gave an inhibition [1] of 57%.
`CCC(O)C(=O)Nc1cccc(NC(=O)c2ccccc2Br)c1` (stereo not drawn) showed an inhibition [1] of 21%.
With `CCCNCc1cccc(NC(=O)c2ccccc2Br)c1` the inhibition [1] was 17%.
`CCOC(=O)Nc1cccc(NC(=O)c2ccccc2Br)c1` showed an inhibition [1] of 60%.
